We go through six molecules from PMC2765518 (Journal of medicinal chemistry, 2009).

For series [1] the following is noted: cited from earlier work.
Another series addresses c-Myc-Max(S) heterodimer (Homo sapiens, UniProt P01106). Kind of series: Circular dichroism assay of c-Myc-Max dimer disruption. The class given is biochemical. In short, it runs like this:
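Circular dichroism of an equimolar c-Myc/Max(S) mixture, each at 1.5 µM, with helical content from ellipticity at 222 nm. Dimer disruption lowers helicity. Test compound was titrated and the data fitted to a competition constant (Kcomp). Kcomp multiplied by the independently determined c-Myc-Max dissociation constant gives the affinity for the c-Myc monomer, assuming monomer-only binding. Run in triplicate.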

In the next series the target is c-Myc (353–437) monomer (Homo sapiens, UniProt P01106). Briefly: Fluorescence polarization competition against 1 for c-Myc binding. Put shortly:
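Fluorescence polarization of an intrinsically fluorescent parent Myc-Max disruptor used as probe; polarization rises when the probe binds the c-Myc (353–437) monomer. Test compound was titrated to displace the probe, and the data fitted to a competition constant (Kcomp). Affinity is Kcomp multiplied by the probe–c-Myc(353–437) dissociation constant. Run in triplicate.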
For orientation: Polarisation of emitted light reports the rotation of a fluorescent probe.

Series [2] relates to TGR1 knockout cells with over-expressed HMGA1b (KO+HMG). Briefly: Growth inhibition of TGR1 knockout cells with over-expressed HMGA1b. The class given is cell-based, rat. To be noted: cells lacking c-Myc; compared with HL60 and TGR1.
In a further series the test system is HL60 cells. Kind of series: HL60 cell growth inhibition. The class given is cell-based. Particulars: for Inhibition in HL60 cells: higher levels of c-Myc. In short, it runs like this:
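Test compound added to HL60 cells across a dose range, and growth followed over several days. IC50 taken from the dose-response profile on day 5 after compound addition. For the selectivity comparison, TGR1 normal rat fibroblasts and TGR1 knockout cells over-expressing HMGA1b (KO+HMG) were tested alongside.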

Usually Kd stands for the concentration at which binding is half-saturated. Low values mean a tighter complex, high ones a looser complex. As usually defined, the IC50 is the point on the concentration scale where inhibition reaches its midpoint.

c-Myc-Max(S) heterodimer, sequence (P01106 368-452, one chain of several): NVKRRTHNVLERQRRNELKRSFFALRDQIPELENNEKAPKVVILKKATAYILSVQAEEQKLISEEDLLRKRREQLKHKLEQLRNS
c-Myc (353–437) monomer, sequence (P01106 368-452): as the sequence (P01106 368-452, one chain of several) above

`CCc1ccc(/C=C2\SC(=S)NC2=O)cc1` [compound 1, [Z,E]-5-[4-ethylbenzylidine]-2-thioxothiazolidin-4-one]: the Metabolism and clearance result in series [1] was “extensive metabolism and rapid clearance”.

Regarding `O=C(CCN1C(=O)c2ccccc2C1=O)N1CCCCC1` [compound 2], the Kd turned out to be 10 µM at c-Myc-Max(S) heterodimer and 2.5 µM on c-Myc (353–437) monomer.

Regarding `CCc1ccc(N2CC(C(=O)OC)CC2=O)cc1` (stereo not drawn) [compound 3], the Kd came out at 25 µM on c-Myc-Max(S) heterodimer and 40 µM at c-Myc (353–437) monomer.

Consider `CC(C)c1ccc(OCC(=O)Nc2nc3ccccc3s2)cc1` [compound 4], for which the Kd at c-Myc-Max(S) heterodimer came out at 19 µM; at c-Myc (353–437) monomer, 18 µM.

`CCc1ccc(OCC(=O)Nc2ccc(C)cc2Br)cc1` [compound 5]: the “Effect on growth of KO+HMG cells” value in series [2] is listed as “least effect”. For the same molecule, the Kd came to 45 µM on c-Myc-Max(S) heterodimer and 70 µM at c-Myc (353–437) monomer. For the same molecule, the “Inhibition in HL60 cells” value with HL60 cells is on record as “very good inhibition”. The “Selectivity for HL60 cells” value in the series with HL60 cells (HL60 versus TGR1 and KO+HMG cells) is given as “more selective for HL60s than 6”.

Turning to `Cc1ccc(C)c(OCN2Cc3ccccc3C2C=O)c1` (stereo not drawn) [compound 6], the “Effect on growth of KO+HMG cells” value in series [2] was “least effect”. In addition, the “Inhibition in HL60 cells” value in the series on HL60 cells is listed as “very good inhibition”. For the same molecule, the IC50 with HL60 cells (Homo sapiens, HL-60, 120 h, read-out: IC50 on HL60 cell growth) came out at 16.7 µM.
